Data: ChEMBL document CHEMBL1671778, “Synthesis and serotonin transporter activity of 1,3-bis(aryl)-2-nitro-1-propenes as a new class of anticancer agents” (Bioorg Med Chem, 2011)
Calls of active or inactive are those of the source. No cut-off for these calls is given here.

Tests used:
[1] = system: MUTU-I; assay: Induction of apoptosis in human chemosensitive MUTU-I cells assessed as induction of PARP cleavage at 10 uM after 4 hrs; type: functional, cell-based
Procedure, shortened: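 PARP cleavage by Western blot: 5x10^6 cells pelleted (500 ×g, 5 min), washed, and lysed in Laemmli buffer with protease inhibitors. Lysates run on 8% SDS-PAGE, transferred to PVDF, and probed with anti-PARP detecting full-length 113 kDa and cleaved 85 kDa forms. HRP secondary antibody, chemiluminescence detection.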

[2] = Cytotoxicity against human chemosensitive MUTU-I cells expressing SERT assessed as decrease in cell viability 10 or 50 uM after 24 hrs Alamar blue assay
[3] = system: MUTU-I; assay: Induction of apoptosis in human chemosensitive MUTU-I cells assessed as chromatin condensation and membrane bledding at 10 uM after 4 hrs; type: functional, cell-based
Procedure, shortened: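 Cells at 3x10^5 cells/mL exposed for 4 h or 8 h. 150 µl aliquots were cytocentrifuged onto slides (500 ×g, 2 min), air-dried, methanol-fixed, and stained with eosin Y and methylene blue. Morphology was examined by light microscopy at 60x.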

[4] = system: MUTU-I; assay: Induction of apoptosis in human chemosensitive MUTU-I cells assessed as caspase 3/7 activation at 10 uM after 4 hrs; type: functional, cell-based
[5] = system: HEK293; assay: Cytotoxicity against human HEK293 cells assessed as decrease in cell viability after 48 hrs neutral red dye assay; type: functional, cell-based; conditions: HEK293, 48 h
Procedure, shortened: (§1)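 5x10^4 cells/well grown to sub-confluence (24-36 h), then exposed to compound 48 h. Neutral red dye 3+1 h, solubilised in 50% ethanol/1% acetic acid, absorbance 540 nm (690 nm background). Viability as percent of vehicle-treated cells; pEC50 by non-linear sigmoidal regression over 4 concentrations, triplicate on two independent days. Controls 30 mM sodium azide, 2% Triton-X. HEK293-hSERT cells kept in Geneticin, used up to 30 passages.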

[6] = target: T1, Sodium-dependent serotonin transporter (Homo sapiens, UniProt P31645); conditions: HEK293, at 100 µM
Target sequence in this assay (P31645 whole entry, looked up): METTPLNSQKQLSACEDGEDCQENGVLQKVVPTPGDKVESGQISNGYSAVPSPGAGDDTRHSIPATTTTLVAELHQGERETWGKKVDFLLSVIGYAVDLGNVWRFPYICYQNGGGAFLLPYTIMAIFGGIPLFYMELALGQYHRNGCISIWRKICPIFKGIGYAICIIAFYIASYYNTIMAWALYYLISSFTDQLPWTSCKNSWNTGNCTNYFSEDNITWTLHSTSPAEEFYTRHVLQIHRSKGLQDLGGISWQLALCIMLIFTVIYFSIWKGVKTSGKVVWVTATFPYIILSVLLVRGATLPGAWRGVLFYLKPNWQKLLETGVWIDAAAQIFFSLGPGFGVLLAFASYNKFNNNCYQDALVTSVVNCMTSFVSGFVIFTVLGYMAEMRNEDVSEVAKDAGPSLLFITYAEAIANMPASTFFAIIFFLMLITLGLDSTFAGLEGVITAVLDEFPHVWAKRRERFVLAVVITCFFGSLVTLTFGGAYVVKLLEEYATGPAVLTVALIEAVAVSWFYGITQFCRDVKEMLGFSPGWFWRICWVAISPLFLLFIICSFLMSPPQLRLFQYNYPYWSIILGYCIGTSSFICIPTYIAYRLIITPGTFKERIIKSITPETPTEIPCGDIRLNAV

[7] = target: T1, Sodium-dependent serotonin transporter; assay: Inhibition of [3H]-serotonin reuptake at human SERT expressed in HEK293 cells after 15 to 20 mins by fluorescence neurotransmitter transporter assay; type: cell-based
Target sequence in this assay (P31645 whole entry): as the sequence (P31645 whole entry, looked up) above

[8] = system: DG-75; assay: Induction of apoptosis in human chemoresistant DG75 cells assessed as formation of apoptotic bodies by propidium iodide FACS analysis; type: functional, cell-based
[9] = system: SH-SY5Y; assay: Cytotoxicity against human SH-SY5Y cells expressing human SERT assessed as decrease in cell viability after 48 hrs neutral red dye assay; type: functional, cell-based
[10] = system: DG-75; assay: Antiproliferative activity against human DG75 cells after 24 hrs Alamar blue assay; type: functional, cell-based; conditions: DG-75, 24 h
Procedure, shortened: (§2)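 Alamar Blue viability: 1-5x10^4 cells/well treated 24 h, then Alamar Blue (pre-warmed) 4-6 h at 37 °C in the dark. Fluorescence read at 590 nm (excitation 544 nm), background of medium plus dye subtracted, untreated cells = 100% viability. Miconazole 10 µM as cell-death control. Range 1 µM-1 mM, triplicate on two independent days. pEC50 from non-linear sigmoidal regression.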

[11] = system: DG-75; assay: Cytotoxicity against human chemoresistant DG75 cells expressing SERT assessed as decrease in cell viability 10 or 50 uM after 72 hrs Alamar blue assay; type: functional, cell-based
Procedure, shortened: (§3)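 1-5x10^4 cells/200 µl given 10 or 50 µM for 24 h (MUTU-I, MDA-MB231, PBMC) or […]. Alamar Blue at 37 °C in the dark 4-6 h, then fluorescence read with 544/590 nm. Media-only background subtracted; untreated cells set as 100% viability. Mean of six points (triplicate, two independent days). PBMCs from a healthy donor, isolated by ficoll density separation.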

[12] = Induction of apoptosis in human chemosensitive MUTU-I cells assessed as formation of apoptotic bodies by propidium iodide FACS analysis; type: functional, cell-based
[13] = system: MDA-MB-231; assay: Cytotoxicity against human MDA-MB-231 cells assessed as decrease in cell viability 10 or 50 uM after 24 hrs Alamar blue assay; type: functional, cell-based; procedure, shortened: as §3
[14] = target: T1, Sodium-dependent serotonin transporter; conditions: HEK293, at 1 µM
Target sequence in this assay (P31645 whole entry, looked up): as above

[15] = system: HEK293; assay: Cytotoxicity against human HEK293 cells expressing human SERT assessed as decrease in cell viability after 48 hrs neutral red dye assay; type: functional, cell-based; conditions: HEK293, 48 h; procedure, shortened: as §1
[16] = system: SH-SY5Y; assay: Antiproliferative activity against human SH-SY5Y cells after 24 hrs Alamar blue assay; type: functional, cell-based; procedure, shortened: as §2
[17] = system: PBMC; assay: Cytotoxicity against human PBMC cells assessed as decrease in cell viability 10 or 50 uM after 24 hrs Alamar blue assay; type: cell-based; procedure, shortened: as §3

| SMILES | Activity [1] | IC50 [2] | Activity [3] | Activity [4] | EC50 [5] | inhibition [6] | IC50 [7] | EC50 [8] | EC50 [9] | EC50 [10] | Activity [11] | EC50 ([11]; DG-75, 72 h) | EC50 [12] | Activity [13] | inhibition [14] | EC50 [15] | EC50 [16] | Activity [17] |
| --- | --- | --- | --- | --- | --- | --- | --- | --- | --- | --- | --- | --- | --- | --- | --- | --- | --- | --- |
| CC(=O)O[C@H]1C(=O)[C@@]2(C)[C@H]([C@H](OC(=O)c3ccccc3)[C@]3(O)C[C@H](OC(=O)[C@H](O)[C@@H](NC(=O)c4ccccc4)c4ccccc4)C(C)=C1C3(C)C)[C@]1(OC(C)=O)CO[C@@H]1C[C@@H]2O [PACLITAXEL] | inactive | 0.01 µM | inactive | inactive | – | – | – | – | – | – | – | – | – | – | – | – | – | – |
| CSc1ccc(CC(Cc2ccc(SC)cc2)NC=O)cc1 | – | – | – | – | > 10000 µM | 85% | 15.7 µM | 10 µM | 31.6 µM | 5010 µM | Active | 31.6 µM | 13 µM | Active | 5% | 100 µM | 31.6 µM | Non-toxic |
